Measured values taken from ChEMBL document CHEMBL1122876, “Quantitative structure-activity relationship of antifolate inhibition of bacteria cell cultures resistant and sensitive to methotrexate” (1985).
“And” between values parts separate entries of the source, which are not always exact repeats. Equal entries are not always repeated.

What was measured:
Escherichia coli [1] = assay: Inhibition of growth of methotrexate-resistant (MB1428) strain of Escherichia coli cells.; type: functional
Outline: (§1)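 E. coli cultures kept on nutrient agar slants. Inoculum from two serial 24 h, 37 °C transfers in glucose-salts medium with 0.6% vitamin-free acid-hydrolyzed casein, washed twice, then diluted to about 15 cells/mL. Each 10 mL tube held basal medium, 25% glucose solution (1 mL) and inhibitor dissolved in water or 0.04 M HCl, diluted in sterile water. C = molar concentration giving 50% culture inhibition.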

Escherichia coli [2] = assay: Inhibition of growth of methotrexate-sensitive (MB1417) strain of Escherichia coli cells.; type: functional; outline: as §1
[3] = biological target: T1, Dihydrofolate reductase type 1 (Escherichia coli) (UniProt P00382)
T1 sequence (whole entry): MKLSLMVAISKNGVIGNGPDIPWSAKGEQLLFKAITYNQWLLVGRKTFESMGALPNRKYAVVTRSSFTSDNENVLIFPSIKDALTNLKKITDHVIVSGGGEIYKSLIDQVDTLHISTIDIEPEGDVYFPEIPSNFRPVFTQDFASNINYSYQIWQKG

Escherichia coli [4] = assay: Inhibition of growth of methotrexate sensitive (MB1417) strain of Escherichia coli cells; type: functional; outline: as §1
Escherichia coli [5] = assay: Inhibition of growth of methotrexate resistant (MB1428) strain of Escherichia coli cells; type: functional; outline: as §1
Escherichia coli [6] = assay: Compound was evaluated for the inhibition of growth of methotrexate sensitive (MB1417) strain of Escherichia coli cells; d=values could not be determined due to solubility problems encountered with these congener; type: functional, organism-based; outline: as §1
Escherichia coli [7] = assay: Compound was evaluated for the inhibition of growth of methotrexate resistant (MB1428) strain of Escherichia coli cells; d=values could not be determined due to solubility problems encountered with these congener; type: functional, organism-based; outline: as §1
Escherichia coli [8] = assay: The compound was evaluated for the inhibition of growth of methotrexate resistant (MB1428) strain of Escherichia coli cells; d=values could not be determined due to solubility problems encountered with these congener; type: functional, organism-based

Compound	Log 1/C (Escherichia coli [1])	Log 1/C (Escherichia coli [2])	also measured
COCCOc1c(OC)cc(Cc2cnc(N)nc2N)cc1OC [TETROXOPRIM]	4.72	5.83	–
Nc1ncc(Cc2cccc(O)c2)c(N)n1	2.94	4.35	–
CC1(C)N=C(N)N=C(N)N1c1cccc(COc2cccc(Cl)c2)c1	–	–	Log 1/Ki app [3]: 6.01
COc1cc(Cc2cnc(N)nc2N)cc(OC)c1SC [METIOPRIM]	5.66	6.97	–
CC(=O)Nc1ccc(Cc2cnc(N)nc2N)cc1	3.03	4.08	–
CCc1nc(N)nc(N)c1-c1ccc(Cl)cc1 [PYRIMETHAMINE]	3.56	4.21	–
COCc1cccc(Cc2cnc(N)nc2N)c1	2.98	4.68	–
CC1(C)N=C(N)N=C(N)N1c1cccc(COc2cccc(CO)c2)c1	–	–	Log 1/Ki app [3]: 6.19; Log 1/C (Escherichia coli [4]): 2.38; Log 1/C (Escherichia coli [5]): 2.51
Cc1cccc(OCc2cccc(N3C(N)=NC(N)=NC3(C)C)c2)c1	–	–	Log 1/Ki app [3]: 6.27; Log 1/C (Escherichia coli [4]): 3.27; Log 1/C (Escherichia coli [5]): 3.41
Nc1ncc(Cc2cccc(Cl)c2)c(N)n1	3.46	4.92	–
Cc1cccc(SCc2cccc(N3C(N)=NC(N)=NC3(C)C)c2)c1	–	–	Log 1/Ki app [3]: 6.57; Log 1/C (Escherichia coli [4]): 3.87; Log 1/C (Escherichia coli [5]): 3.76
CCCCCCCOc1cccc(Cc2cnc(N)nc2N)c1	4.84	4.88	–
COc1cc(Cc2cnc(N)nc2N)cc(OC)c1OC [TRIMETHOPRIM]	5.34	6.61	–
CCc1cccc(OCc2cccc(N3C(N)=NC(N)=NC3(C)C)c2)c1	–	–	Log 1/Ki app [3]: 5.95; Log 1/C (Escherichia coli [4]): 3.67; Log 1/C (Escherichia coli [5]): 3.98
CC1(C)N=C(N)N=C(N)N1c1cccc(COc2cccc(C#N)c2)c1	–	–	Log 1/Ki app [3]: 6.05; Log 1/C (Escherichia coli [4]): 2.74; Log 1/C (Escherichia coli [5]): 3.02
CC1(C)N=C(N)N=C(N)N1c1cccc(COc2cccc(NC(=N)S)c2)c1	–	–	Log 1/Ki app [3]: 6.17
CC(C)(C)c1cccc(OCc2cccc(N3C(N)=NC(N)=NC3(C)C)c2)c1	–	–	Log 1/Ki app [3]: 6.06; Log 1/C (Escherichia coli [4]): 4.1; Log 1/C (Escherichia coli [5]): 4.19
CN(Cc1cnc2nc(N)nc(N)c2n1)c1ccc(C(=O)N[C@@H](CCC(=O)O)C(=O)O)cc1 [METHOTREXATE]	2.7	3.76	–
COCCOc1cccc(Cc2cnc(N)nc2N)c1	2.92	4.33	–
CC1(C)N=C(N)N=C(N)N1c1cccc(CSc2ccccc2)c1	–	–	Log 1/C (Escherichia coli [4]): 3.39; Log 1/C (Escherichia coli [5]): 3.52
CC1(C)N=C(N)N=C(N)N1c1ccc(Cl)cc1 [CYCLOGUANIL]	2.5	2.47	–
CCCCCCOc1ccc(Cc2cnc(N)nc2N)cc1	4.55	4.79	–
CCCCOc1cccc(N2C(N)=NC(N)=NC2(C)C)c1	–	–	Log 1/C (Escherichia coli [4]): 3.29; Log 1/C (Escherichia coli [5]): 3.49
COc1cccc(OCc2cccc(N3C(N)=NC(N)=NC3(C)C)c2)c1	–	–	Log 1/Ki app [3]: 6.02; Log 1/C (Escherichia coli [4]): 3.21; Log 1/C (Escherichia coli [5]): 3.26
C=C(C)c1c(OC)cc(Cc2cnc(N)nc2N)cc1OC	5.66	6.63	–
Nc1ncc(Cc2ccc([N+](=O)[O-])cc2)c(N)n1	3.43	4.53	–
CCCCCCCCOc1cccc(Cc2cnc(N)nc2N)c1	4.41	–	Log 1/C (Escherichia coli [6]): Not detected

Compound	Log 1/C (Escherichia coli [1])	Log 1/C (Escherichia coli [2])	also measured
COc1ccc(OC)c(Cc2cnc3nc(N)nc(N)c3c2C)c1 [PIRITREXIM]	4.56	5.95	–
CCCCCCCCCCCCCCOc1cccc(N2C(N)=NC(N)=NC2(C)C)c1	–	–	Log 1/Ki app [3]: 5.85
Cc1nc(N)nc(N)c1-c1ccc(Cl)c(Cl)c1 [METOPRINE]	4.35	4.24	–
CCCCCCCCOc1c(OC)cc(Cc2cnc(N)nc2N)cc1OC	–	5.18	Log 1/C (Escherichia coli [7]): Not detected
CN(C)c1ccc(Cc2cnc(N)nc2N)cc1	3.46	4.94	–
CC1(C)N=C(N)N=C(N)N1c1cccc(OCc2ccc(Cl)c(Cl)c2)c1	–	–	Log 1/Ki app [3]: 6.15; Log 1/C (Escherichia coli [4]): 4.13; Log 1/C (Escherichia coli [5]): 4.01
COc1cc(Cc2cnc(N)nc2N)cc(OC)c1Br [BRODIMOPRIM]	5.69	6.67	–
CS(=O)(=O)Oc1cccc(Cc2cnc(N)nc2N)c1	3.35	4.59	–
CC1(C)N=C(N)N=C(N)N1c1cccc(COc2cccc(NC(N)=O)c2)c1	–	–	Log 1/Ki app [3]: 5.91
COc1ccc(Cc2cnc(N)nc2N)cc1	3.46 and 3.7	5.24 and 4.77	–
CCOc1cc(Cc2cnc(N)nc2N)ccc1OCc1ccccc1	–	5.04	Log 1/C (Escherichia coli [8]): Not detected
CCOCc1cccc(N2C(N)=NC(N)=NC2(C)C)c1	–	–	Log 1/Ki app [3]: 5.92
Nc1ncc(Cc2ccc(Br)cc2)c(N)n1	3.69	5.12	–
COc1cc(Cc2cnc(N)nc2N)cc(OC)c1	4.55	6.08	–
Nc1ncc(Cc2ccccc2)c(N)n1	2.92	4.28	–
COc1ccc(Cc2cnc(N)nc2N)cc1OC [DIAVERIDINE]	4.46	6.08	–
CCCCCCCCCCCCOc1cccc(N2C(N)=NC(N)=NC2(C)C)c1	–	–	Log 1/Ki app [3]: 5.88
CCCCCCCCCCCOc1cccc(N2C(N)=NC(N)=NC2(C)C)c1	–	–	Log 1/Ki app [3]: 6.19; Log 1/C (Escherichia coli [4]): 5.5; Log 1/C (Escherichia coli [5]): 5.5
CC1(C)N=C(N)N=C(N)N1c1cccc(S(=O)(=O)F)c1	2	2.5	–
CCCCCCCCOc1cc(Cc2cnc(N)nc2N)ccc1OC	–	4.91	Log 1/C (Escherichia coli [7]): Not detected
Cc1cccc(Cc2cnc(N)nc2N)c1	3.29	4.91	–
CCCCOc1ccc(Cc2cnc(N)nc2N)cc1	4.01	4.76	–
CC1(C)N=C(N)N=C(N)N1c1cccc(OCC23CC4CC(CC(C4)C2)C3)c1	–	–	Log 1/C (Escherichia coli [4]): 4.49; Log 1/C (Escherichia coli [5]): 4.63
CCCCCCOc1cccc(Cc2cnc(N)nc2N)c1	4.53	4.81	–
CC1(C)N=C(N)N=C(N)N1c1cccc(OCCOc2cccc(C(F)(F)F)c2)c1	4.14	4.01	–
COCCOc1ccc(Cc2cnc(N)nc2N)cc1	3.11	4.61	–
